Results published in ChEMBL document CHEMBL1811790, “Oxadiazole derivatives containing 1,4-benzodioxan as potential immunosuppressive agents against RAW264.7 cells” (Bioorg Med Chem, 2011).
Active and inactive are the calls of the source. The rule behind the calls is not given here.

How the values were obtained:
RAW264.7 [1] = assay: Acute toxicity in mouse RAW264.7 cells assessed as OD540 absorbance incubated for 24 hrs by MTT assay; type: cell-based; settings: raw264.7, 24 h
Outline: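 RAW264.7 cells kept in DMEM with 5% FBS, 100 U/mL penicillin and streptomycin, at 37 °C in humidified 5% CO2. Compounds were added at the indicated concentrations for 24 h. MTT reagent (5 mg/mL stock) was then added for 4 h, supernatants were aspirated and formazan crystals were dissolved for reading. Control and blank wells received 0.1% DMSO.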

[2] = biological target: T1, Nitric oxide synthase, inducible (Mus musculus, UniProt P29477); assay: Inhibition of iNOS in mouse RAW264.7 cells assessed as conversion of L-citrulline to L-arginine incubated for 30 mins by scintillation counting; type: cell-based; settings: in the assay text read “conversion of L-arginine to L-citrulline” for “conversion of L-citrulline to L-arginine”
T1 sequence (P29477 whole entry): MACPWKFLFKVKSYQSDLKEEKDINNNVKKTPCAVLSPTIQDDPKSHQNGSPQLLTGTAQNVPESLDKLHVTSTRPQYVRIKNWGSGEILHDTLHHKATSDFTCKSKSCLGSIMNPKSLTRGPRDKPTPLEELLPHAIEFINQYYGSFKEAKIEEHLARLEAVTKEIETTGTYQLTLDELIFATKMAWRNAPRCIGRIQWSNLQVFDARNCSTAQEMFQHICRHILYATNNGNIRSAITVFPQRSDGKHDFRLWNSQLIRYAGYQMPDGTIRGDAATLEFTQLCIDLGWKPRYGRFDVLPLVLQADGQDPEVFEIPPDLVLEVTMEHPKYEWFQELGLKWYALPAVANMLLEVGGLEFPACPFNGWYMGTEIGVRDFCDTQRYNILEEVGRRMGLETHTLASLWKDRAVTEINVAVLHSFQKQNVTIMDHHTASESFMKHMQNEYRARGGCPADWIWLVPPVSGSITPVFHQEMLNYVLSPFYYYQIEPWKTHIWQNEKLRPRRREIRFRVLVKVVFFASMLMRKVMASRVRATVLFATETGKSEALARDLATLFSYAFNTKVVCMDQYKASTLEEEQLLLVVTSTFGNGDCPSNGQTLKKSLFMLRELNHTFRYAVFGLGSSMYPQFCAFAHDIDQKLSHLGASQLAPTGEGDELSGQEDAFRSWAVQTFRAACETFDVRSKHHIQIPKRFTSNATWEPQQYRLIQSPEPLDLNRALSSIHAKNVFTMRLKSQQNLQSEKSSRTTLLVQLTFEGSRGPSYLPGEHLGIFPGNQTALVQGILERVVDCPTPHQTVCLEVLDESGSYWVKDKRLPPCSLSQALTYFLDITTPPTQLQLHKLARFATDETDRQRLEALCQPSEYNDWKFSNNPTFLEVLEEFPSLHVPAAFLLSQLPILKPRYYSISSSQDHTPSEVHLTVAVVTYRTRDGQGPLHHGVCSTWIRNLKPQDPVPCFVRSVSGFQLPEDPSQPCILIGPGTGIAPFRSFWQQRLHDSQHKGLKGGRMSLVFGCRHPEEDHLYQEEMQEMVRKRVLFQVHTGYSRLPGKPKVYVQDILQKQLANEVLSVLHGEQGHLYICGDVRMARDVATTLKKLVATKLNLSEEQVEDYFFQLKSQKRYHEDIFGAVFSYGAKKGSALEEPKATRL
Outline: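 Crude enzyme was the supernatant of collected RAW264.7 cells, adjusted to 50 mM Tris and 100 µM dithiothreitol final. Enzyme was incubated 30 min with NADPH, compound, L-[3H]-arginine (10 µCi/mL stock) and Tris pH 7.5. The reaction was stopped with 0.1 M buffer pH 5.0 containing 2 mM EDTA and 2 mM EGTA, then stirred 5 min with Dowex 50W-8X. L-[3H]-citrulline in the supernatant was read by scintillation counting.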

RAW264.7 [3] = assay: Immunosuppressive activity in mouse RAW264.7 cells assessed as inhibition of LPS-induced nitric oxide production incubated for 24 hrs by Griess method; type: functional
Outline: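 Murine macrophage-like RAW264.7 cells were activated with LPS. Control wells (LPS only) and blank wells (cells only) each received 0.1% DMSO vehicle.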

RAW264.7 [4] = assay: Inhibition of iNOS mRNA expression in mouse RAW264.7 cells by RT-PCR; type: functional, cell-based

| IC50 [2] [nM] | SMILES | deltaA (RAW264.7 [1]) | inhibition (INH) (RAW264.7 [3]) [%] | inhibition (RAW264.7 [4]) |
| --- | --- | --- | --- | --- |
| 2350 | c1ccc(-c2nnc(-c3ccc4c(c3)OCCO4)o2)cc1 | 1.5 | 5.08 |  |
|  | Brc1ccc(Cc2nnc(-c3ccc4c(c3)OCCO4)o2)cc1 | 0.99 | -8.53 |  |
| 120 | COc1cc(-c2nnc(-c3ccc4c(c3)OCCO4)o2)cc(OC)c1OC | 1.02 | 20.03 | inactive |
| 50 | c1cncc(-c2nnc(-c3ccc4c(c3)OCCO4)o2)c1 | 1.31 | 37.66 | Active |
|  | c1ccc(CCc2nnc(-c3ccc4c(c3)OCCO4)o2)cc1 | 0.1 | 3.71 |  |
| 100 | Cc1ccccc1-c1nnc(-c2ccc3c(c2)OCCO3)o1 | 1.03 | 21.58 | inactive |
| 90 | C(=C\c1nnc(-c2ccc3c(c2)OCCO3)o1)/c1ccccc1 | 1.15 | 25.54 | inactive |
| 2160 | Clc1ccc(OCc2nnc(-c3ccc4c(c3)OCCO4)o2)cc1 | 0.89 | 10.49 |  |
|  | Clc1cccc(Cc2nnc(-c3ccc4c(c3)OCCO4)o2)c1 | 0.2 | 23.7 |  |
|  | COc1cccc(Cc2nnc(-c3ccc4c(c3)OCCO4)o2)c1 | 0.76 | 21.66 |  |
|  | Clc1ccccc1-c1nnc(-c2ccc3c(c2)OCCO3)o1 | 1.45 | -57.48 |  |
|  | Clc1ccc(Cc2nnc(-c3ccc4c(c3)OCCO4)o2)cc1 | 0.63 | 28.11 |  |
|  | Brc1cncc(-c2nnc(-c3ccc4c(c3)OCCO4)o2)c1 | 1.22 | -42.39 |  |
|  | c1ccc(OCc2nnc(-c3ccc4c(c3)OCCO4)o2)cc1 | 0.36 | 6.98 |  |
|  | O=[N+]([O-])c1ccc(-c2nnc(-c3ccc4c(c3)OCCO4)o2)cc1 | 0.57 | 1.34 |  |
|  | c1ccc(Cc2nnc(-c3ccc4c(c3)OCCO4)o2)cc1 | 0.45 | -3.63 |  |
|  | O=[N+]([O-])c1ccccc1-c1nnc(-c2ccc3c(c2)OCCO3)o1 | 0.3 | 3.65 |  |
|  | O=[N+]([O-])c1cccc(-c2nnc(-c3ccc4c(c3)OCCO4)o2)c1 | 0.73 | -33.82 |  |
